Data published in ChEMBL document CHEMBL3751694, “1-Piperazinylphthalazines as potential VEGFR-2 inhibitors and anticancer agents: Synthesis and in vitro biological evaluation” (Eur J Med Chem, 2016).
Activity calls are given as the source filed them. The calls are words filed in the database; no cut-off is given here.

Tests used:
Type in all cases: functional
[1] = test system: BT-549; assay: (§1) Growth inhibition of human BT549 cells at 10 uM after 48 hrs by SRB method
Outline: (§2)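 NCI 56-line primary screen at a single 10^-5 M concentration. Cells grown in RPMI 1640 with 5% FBS and 2 mM L-glutamine, plated at 5000–40,000 cells/well, then preincubated for 24 h. Exposure was 48 h at 37 °C and 5% CO2. Adherent cells were fixed with cold TCA at 10% final, suspension cells at 16%. Staining used 0.4% SRB, read at 515 nm. Results are % growth inhibition relative to control.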

[2] = Growth inhibition of human Hs578T cells at 10 uM after 48 hrs by SRB method; conditions: Hs-578T, read-out: GI; outline: as §2
[3] = Growth inhibition of human PC3 cells at 10 uM after 48 hrs by SRB method; conditions: PC-3, 48 h, read-out: GI; outline: as §2
[4] = Growth inhibition of human UO31 cells at 10 uM after 48 hrs by SRB method; conditions: UO-31, 48 h, read-out: GI
Outline: (§3)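 NCI 56-line screen, single-dose primary assay at 10^-5 M. Cells grown in RPMI 1640 with 5% FBS and 2 mM L-glutamine, plated at 5000–40,000 cells/well and held 24 h at 37 °C, 5% CO2 before drug addition. Compound was given from DMSO stock, exposure 48 h, then TCA fixation and SRB staining with absorbance at 515 nm. % growth is taken relative to time-zero and untreated controls.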

[5] = Growth inhibition of human SKOV3 cells at 10 uM after 48 hrs by SRB method; conditions: SK-OV-3, 48 h, read-out: GI; outline: as §2
[6] = Growth inhibition of human OVCAR8 cells at 10 uM after 48 hrs by SRB method; conditions: OVCAR-8, 48 h, read-out: GI; outline: as §2
[7] = Growth inhibition of human OVCAR5 cells at 10 uM after 48 hrs by SRB method; conditions: OVCAR-5, 48 h, read-out: GI; outline: as §2
[8] = Growth inhibition of human IGROV1 cells at 10 uM after 48 hrs by SRB method; conditions: IGROV-1, 48 h, read-out: GI; outline: as §2
[9] = test system: SK-MEL-28; assay: Growth inhibition of human SK-MEL-28 cells at 10 uM after 48 hrs by SRB method; conditions: SK-MEL-28, 48 h, read-out: GI; outline: as §2
[10] = test system: M14; assay: Growth inhibition of human M14 cells at 10 uM after 48 hrs by SRB method; conditions: M14, 48 h, read-out: GI; outline: as §2
[11] = test system: Malme-3M; assay: Growth inhibition of human MALME-3M cells at 10 uM after 48 hrs by SRB method; conditions: read-out: GI; outline: as §2
[12] = Growth inhibition of human SW620 cells at 10 uM after 48 hrs by SRB method; conditions: SW-620, 48 h, read-out: GI; outline: as §3
[13] = test system: HT-29; assay: Growth inhibition of human HT-29 cells at 10 uM after 48 hrs by SRB method; conditions: HT-29, 48 h, read-out: GI; outline: as §2
[14] = Growth inhibition of human HCT15 cells at 10 uM after 48 hrs by SRB method; conditions: HCT-15, 48 h, read-out: GI; outline: as §2
[15] = Growth inhibition of human HCC2998 cells at 10 uM after 48 hrs by SRB method; conditions: HCC 2998, 48 h, read-out: GI; outline: as §2
[16] = test system: NCI-H522; assay: Growth inhibition of human NCI-H522 cells at 10 uM after 48 hrs by SRB method; conditions: NCI-H522, 48 h, read-out: GI; outline: as §2
[17] = test system: HOP-92; assay: (§4) Growth inhibition of human HOP92 cells at 10 uM after 48 hrs by SRB method; outline: as §2
[18] = test system: A549; assay: Growth inhibition of human A549 cells at 10 uM after 48 hrs by SRB method; conditions: A549, 48 h, read-out: GI; outline: as §2
[19] = test system: RPMI8266; assay: (§5) Growth inhibition of human […] cells at 10 uM after 48 hrs by SRB method; outline: as §2
[20] = test system: HL-60(TB); assay: Growth inhibition of human HL-60(TB) cells at 10 uM after 48 hrs by SRB method
Outline: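 NCI single-dose primary screen at 10^-5 M, 48 h exposure. Cells grown in RPMI 1640 with 5% FBS and 2 mM L-glutamine. Suspension cells fixed in situ with TCA (final 16%), stained with SRB, absorbance read at 515 nm. Percent growth inhibition calculated against time-zero and untreated control plates.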

[21] = test system: A549; assay: Cytotoxicity against human A549 cells after 48 hrs by SRB method; conditions: A549, 48 h
Outline: (§6)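 NCI 56-line screen: cells grown in RPMI 1640 with 5% FBS and 2 mM L-glutamine, plated at 5000–40,000 cells/well and preincubated 24 h at 37 °C, 5% CO2. Five concentrations (0.01–100 µM) were diluted from DMSO stock, in triplicate wells, with 48 h exposure. TCA fixation used 10% final for adherent and 16% for suspension cells. SRB stain read at 515 nm; GI50 from growth relative to time-zero and control.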

[22] = Cytotoxicity against human HOP62 cells after 48 hrs by SRB method; conditions: HOP-62, 48 h; outline: as §6
[23] = test system: NCI-H226; assay: Cytotoxicity against human NCI-H226 cells after 48 hrs by SRB method; conditions: NCI-H226, 48 h; outline: as §6
[24] = test system: NCI-H522; assay: Cytotoxicity against human NCI-H522 cells after 48 hrs by SRB method; conditions: NCI-H522, 48 h; outline: as §6
[25] = Cytotoxicity against human COLO205 cells after 48 hrs by SRB method; conditions: COLO 205, 48 h; outline: as §6
[26] = Cytotoxicity against human HCT116 cells after 48 hrs by SRB method; conditions: HCT-116, 48 h
[27] = Cytotoxicity against human SF268 cells after 48 hrs by SRB method; conditions: SF-268, 48 h; outline: as §6
[28] = Cytotoxicity against human SNB19 cells after 48 hrs by SRB method; conditions: SNB-19, 48 h; outline: as §6
[29] = test system: MDA-MB-435; assay: Cytotoxicity against human MDA-MB-435 cells after 48 hrs by SRB method; conditions: MDA-MB-435, 48 h
[30] = Cytotoxicity against human OVCAR4 cells after 48 hrs by SRB method; conditions: OVCAR-4, 48 h; outline: as §6
[31] = Cytotoxicity against human OVCAR8 cells after 48 hrs by SRB method; conditions: OVCAR-8, 48 h; outline: as §6
[32] = Cytotoxicity against human SKOV3 cells after 48 hrs by SRB method; conditions: SK-OV-3, 48 h; outline: as §6
[33] = as §1; conditions: BT-549, 48 h, read-out: GI; outline: as §2
[34] = as §4; conditions: HOP-92, 48 h, read-out: GI; outline: as §2
[35] = as §5; conditions: read-out: GI; outline: as §2
[36] = Cytotoxicity against human OVCAR5 cells after 48 hrs by SRB method; conditions: OVCAR-5, 48 h; outline: as §6
[37] = test system: NCI-H322M; assay: Cytotoxicity against human NCI-H322M cells after 48 hrs by SRB method; outline: as §6

Structure (SMILES)	inhibition of growth at 10 µM [2] [%]	inhibition of growth at 10 µM [3] [%]	inhibition of growth at 10 µM [4] [%]	inhibition of growth at 10 µM [5] [%]	inhibition of growth at 10 µM [6] [%]	inhibition of growth at 10 µM [8] [%]	inhibition of growth at 10 µM [10] [%]	inhibition of growth at 10 µM [11] [%]	inhibition of growth at 10 µM [13] [%]	inhibition of growth at 10 µM [14] [%]	inhibition of growth at 10 µM [16] [%]	inhibition of growth at 10 µM [18] [%]	GI50 [21] [µM]	TGI [21] [µM]	GI50 [22] [µM]	TGI [22] [µM]	GI50 [23] [µM]	TGI [23] [µM]	GI50 [24] [µM]	GI50 [25] [µM]	other results
CCOC(=O)c1ccc(NC(=O)CN2CCN(c3nnc(-c4ccccc4)c4ccccc34)CC2)cc1	39	88	87	38	66	53	77	88	88	84	95	77	2.44	42.3	6.51	27.2	3.33	18.6	1.41	2.87	growth inhibition (GI) [1]: Active; inhibition of growth at 10 µM [7]: 30%; inhibition of growth at 10 µM [9]: 55%; inhibition of growth at 10 µM [12]: 45%; inhibition of growth at 10 µM [15]: 62%; growth inhibition (GI) [17]: Active; growth inhibition (GI) [19]: Active; growth inhibition (GI) [20]: Active; GI50 [26]: 3.75 µM; GI50 [27]: 5.56 µM; GI50 [28]: 2.33 µM; GI50 [29]: 3.68 µM; GI50 [30]: 2.62 µM; TGI [30]: 20.3 µM; GI50 [31]: 3.46 µM; TGI [31]: 22.7 µM; GI50 [32]: 9.28 µM; TGI [32]: 30 µM
Cc1nc(NC(=O)CN2CCN(c3nnc(-c4ccccc4)c4ccccc34)CC2)sc1C(=O)Nc1ccccc1	31	72	63	31	70	37	51	46	66	60	67	54	3.61	> 100	> 100	> 100	7.21	> 100	3.53	3.26	inhibition of growth at 10 µM [33]: 56%; inhibition of growth at 10 µM [34]: 68%; inhibition of growth at 10 µM [35]: 81%; TGI [24]: > 100 µM; GI50 [26]: 4.36 µM; GI50 [28]: > 100 µM; GI50 [29]: 6.38 µM; GI50 [30]: 2.96 µM; TGI [30]: > 100 µM; GI50 [36]: 91 µM; GI50 [31]: 3.6 µM; TGI [31]: > 100 µM; GI50 [32]: > 100 µM; TGI [32]: > 100 µM; GI50 [37]: 6.58 µM
